This is an account of results in ChEMBL document CHEMBL4177693, “Design, synthesis, and biological evaluation of thieno[2,3-d]pyrimidine derivatives as novel dual c-Met and VEGFR-2 kinase inhibitors” (Bioorg Med Chem, 2017).

The test system of one assay is BaF3. Put plainly: Antiproliferative activity against mouse BAF3 cells harboring […] at 1 uM after 72 hrs by CCK-8 assay relative to control. Format: functional. Conditions: BaF3, 72 h. The method, boiled down:
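Murine BaF3 cells expressing TPR-Met (c-Met-dependent) were plated in RPMI 1640 with 10% FBS. Serial compound dilutions or 0.1% DMSO were added the following day, and cells were incubated a further 72 h before CCK-8 read-out. IC50 was fitted by nonlinear regression; single-point percent inhibition was tested at 1 μM.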

The subject of assay [1] is HUVEC. Put plainly: Antiproliferative activity against human VEGF-stimulated HUVEC cells at 1 uM after 120 hrs by CCK-8 assay relative to control. Format: functional. In a few lines:
(§1)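 HUVECs were plated in human endothelial serum-free medium. The next day, serial dilutions of compound or 0.1% DMSO vehicle were added, with 60 ng/mL recombinant human VEGF to drive proliferation for 120 h. Viability was read by CCK-8. IC50 came from nonlinear regression; percent inhibition was also scored at a single 1 μM concentration.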
(In general: Tetrazolium dyes change colour on reduction, which living cells bring about.)

Assay [2] concerns HUVEC. Put plainly: Antiproliferative activity against human VEGF-stimulated HUVEC after 120 hrs by CCK-8 assay. In kind it is functional, cell-based. The method, boiled down: as §1

As to `Cc1c(C(=O)N(C)C)sc2ncnc(Oc3ccc(NC(=O)C4(C(=O)Nc5ccc(F)cc5)CC4)cc3F)c12`, the results for the inhibition at 1 µM in the assay with BaF3 and with HUVEC [1] were 60% and 24.4%, respectively.

With `Cc1c(C(=O)N2CCSCC2)sc2ncnc(Oc3ccc(NC(=O)C4(C(=O)Nc5ccc(F)cc5)CC4)cc3F)c12`, the figures for the inhibition at 1 µM with BaF3 and in the assay on HUVEC [1] were 23% and 15.5%, respectively.

Turning to `Cc1c(C(=O)N2CCCCC2)sc2ncnc(Oc3ccc(NC(=O)C4(C(=O)Nc5ccc(F)cc5)CC4)cc3F)c12`, the inhibition at 1 µM in the assay on BaF3 was found to be 20.3%; with HUVEC [1] it was 10.5%.

On to `Cc1c(C(=O)NCC#N)sc2ncnc(Oc3ccc(NC(=O)C4(C(=O)Nc5ccc(F)cc5)CC4)cc3F)c12`, for which the values for the inhibition at 1 µM in the assay on BaF3 and in the assay on HUVEC [1] were 92.6% and 66.7%, respectively. This compound also came in with an IC50 in the assay with HUVEC [2] of 123 nM.

Regarding `Cc1c(C(=O)N2CCCC2)sc2ncnc(Oc3ccc(NC(=O)C4(C(=O)Nc5ccc(F)cc5)CC4)cc3F)c12`, the inhibition at 1 µM is 31.1% in the assay with BaF3 and 15.8% in the assay with HUVEC [1].

In the case of `Cc1c(C(=O)OCc2ccccc2)sc2ncnc(Oc3ccc(NC(=O)C4(C(=O)Nc5ccc(F)cc5)CC4)cc3F)c12`, the inhibition at 1 µM came to 10.5% in the assay on BaF3 and 6.17% in the assay on HUVEC [1].

In the case of `Cc1c(C(=O)NCCS(C)(=O)=O)sc2ncnc(Oc3ccc(NC(=O)C4(C(=O)Nc5ccc(F)cc5)CC4)cc3F)c12`, the results for the inhibition at 1 µM in the assay with BaF3 and with HUVEC [1] were 96% and 79.5%, respectively. In addition, the IC50 in the assay on HUVEC [2] was 86 nM.

Consider `Cc1c(C(=O)O)sc2ncnc(Oc3ccc(NC(=O)C4(C(=O)Nc5ccc(F)cc5)CC4)cc3F)c12`, for which the inhibition at 1 µM with BaF3 turned out to be 2.13%; in the assay on HUVEC [1] it was 8.72%.

Regarding `COCCNC(=O)c1sc2ncnc(Oc3ccc(NC(=O)C4(C(=O)Nc5ccc(F)cc5)CC4)cc3F)c2c1C`, the inhibition at 1 µM in the assay on BaF3 came out at 90.9%; in the assay on HUVEC [1], 68.9%. Moreover, the IC50 in the assay on HUVEC [2] amounted to 139 nM.

Turning to `Cc1c(C(=O)Nc2ccc(F)cc2)sc2ncnc(Oc3ccc(NC(=O)C4(C(=O)Nc5ccc(F)cc5)CC4)cc3F)c12`, the inhibition at 1 µM came to 26.7% with BaF3 and 32.9% with HUVEC [1].

On to `Cc1c(C(=O)NCCN2CCCC2)sc2ncnc(Oc3ccc(NC(=O)C4(C(=O)Nc5ccc(F)cc5)CC4)cc3F)c12`, for which the inhibition at 1 µM was determined as 88.2% in the assay on BaF3 and 29.7% in the assay with HUVEC [1].

Turning to `Cc1c(C(=O)N2CCOCC2)sc2ncnc(Oc3ccc(NC(=O)C4(C(=O)Nc5ccc(F)cc5)CC4)cc3F)c12`, the inhibition at 1 µM amounted to 61.5% with BaF3 and 10.8% in the assay on HUVEC [1].

Regarding `Cc1c(C(=O)NCCC(C)C)sc2ncnc(Oc3ccc(NC(=O)C4(C(=O)Nc5ccc(F)cc5)CC4)cc3F)c12`, the inhibition at 1 µM was 86.6% in the assay on BaF3 and 27.5% with HUVEC [1].

Consider `COC(=O)c1sc2ncnc(Oc3ccc(NC(=O)C4(C(=O)Nc5ccc(F)cc5)CC4)cc3F)c2c1C`, for which the figures for the inhibition at 1 µM with BaF3 and with HUVEC [1] were 18.1% and 4.56%, respectively.

On to `COc1cc2nccc(Oc3ccc(NC(=O)C4(C(=O)Nc5ccc(F)cc5)CC4)cc3)c2cc1OC` [CABOZANTINIB], for which the inhibition at 1 µM is 97.7% with BaF3 and 72.8% in the assay on HUVEC [1].

With `Cc1c(C(=O)NC2CC2)sc2ncnc(Oc3ccc(NC(=O)C4(C(=O)Nc5ccc(F)cc5)CC4)cc3F)c12`, the inhibition at 1 µM was found to be 26.6% with BaF3 and 13.7% in the assay on HUVEC [1].

As for `COCCCNC(=O)c1sc2ncnc(Oc3ccc(NC(=O)C4(C(=O)Nc5ccc(F)cc5)CC4)cc3F)c2c1C`, the inhibition at 1 µM is 88.6% with BaF3 and 33.3% in the assay with HUVEC [1].

For the compound `Cc1c(C(=O)NCCCN2CCOCC2)sc2ncnc(Oc3ccc(NC(=O)C4(C(=O)Nc5ccc(F)cc5)CC4)cc3F)c12`, the inhibition at 1 µM in the assay with BaF3 was found to be 92.8%; in the assay with HUVEC [1], 61.3%. Besides, in the assay on HUVEC [2], the IC50 was determined as 153 nM.

For `CCOC(=O)c1sc2ncnc(Oc3ccc(NC(=O)C4(C(=O)Nc5ccc(F)cc5)CC4)cc3F)c2c1C`, the figures for the inhibition at 1 µM in the assay with BaF3 and in the assay on HUVEC [1] were 16.4% and 12.7%, respectively.

For the compound `CC(=O)N1CCN(C(=O)c2sc3ncnc(Oc4ccc(NC(=O)C5(C(=O)Nc6ccc(F)cc6)CC5)cc4F)c3c2C)CC1`, the inhibition at 1 µM in the assay on BaF3 came to 61%; in the assay with HUVEC [1] it was 23.8%.

Turning to `Cc1c(C(=O)NCCN2CCOCC2)sc2ncnc(Oc3ccc(NC(=O)C4(C(=O)Nc5ccc(F)cc5)CC4)cc3F)c12`, the inhibition at 1 µM with BaF3 was found to be 95.4%; in the assay on HUVEC [1], 73.6%. Besides, in the assay on HUVEC [2], the IC50 amounted to 89 nM.

For orientation: inhibition means the drop in the measured response relative to a control, in per cent. Low values mean little suppression, high ones strong suppression. As usually defined, the IC50 is the concentration that gives 50% inhibition. Low readings indicate greater potency in that assay, high ones weaker potency in that assay.
